Results reported in ChEMBL document CHEMBL2311247, “Antimicrobial activity of various 4- and 5-substituted 1-phenylnaphthalenes” (2013).
In brackets after ≈: the same amount, converted by molar mass. Activity calls are given as the source filed them. No cut-off for these calls is given here.

Legend:
Enterococcus faecalis [1] = experiment: Antibacterial activity against vancomycin-resistant Enterococcus faecalis ATCC 51575 assessed as growth inhibition after 24 hrs by CLSI broth microdilution method; assay type: functional; details: ATCC 51575, 24 h
Method in brief: (§1)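 Run per CLSI broth microdilution. Log-phase E. faecalis at 10⁵ CFU/mL in brain-heart infusion broth with 2-fold serial dilutions (64 to 0.031 µg/mL), incubated aerobically 24 h at 37 °C. Growth is measured by OD₆₀₀, and MIC is the lowest concentration inhibiting growth by ≥90%.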

Enterococcus faecalis [2] = experiment: Antibacterial activity against vancomycin-sensitive Enterococcus faecalis ATCC 19433 assessed as growth inhibition after 24 hrs by CLSI broth microdilution method; assay type: functional; details: ATCC 19433, 24 h; method in brief: as §1
Staphylococcus aureus [3] = experiment: Antibacterial activity against methicillin-resistant Staphylococcus aureus ATCC 33591 assessed as growth inhibition after 24 hrs by CLSI broth microdilution method; assay type: functional; details: ATCC 33591, 24 h
Method in brief: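 CLSI broth microdilution. Log-phase bacteria at 10⁵ CFU/mL are added to 2-fold serial dilutions from 64 to 0.031 µg/mL in cation-adjusted Mueller-Hinton broth with 2% NaCl. Plates are incubated aerobically for 24 h at 37 °C and growth is read as OD₆₀₀. MIC is the lowest concentration giving ≥90% growth inhibition.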

Staphylococcus aureus [4] = experiment: Antibacterial activity against methicillin-sensitive Staphylococcus aureus 8325-4 assessed as growth inhibition after 24 hrs by CLSI broth microdilution method; assay type: functional; details: 8325-4, 24 h
Method in brief: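 MSSA strain 8325-4; log-phase inoculum at 10⁵ CFU/mL. 2-fold serial dilutions, 64 to 0.031 µg/mL, in cation-adjusted Mueller-Hinton broth. Aerobic incubation, 24 h, 37 °C. Growth read as OD₆₀₀. MIC is the lowest concentration giving ≥90% growth inhibition.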

[5] = molecular target: T1, Cell division protein FtsZ (Staphylococcus aureus) (UniProt P0A031); experiment: Stimulation of Staphylococcus aureus ATCC 33591-D FtsZ polymerization expressed in Escherichia coli BL21 (DE3) assessed as inhibition of FtsZ Z-ring formation at 40 ug/mL measured for 300 mins by microtiter plate-based turbidity assay
T1 sequence (whole entry): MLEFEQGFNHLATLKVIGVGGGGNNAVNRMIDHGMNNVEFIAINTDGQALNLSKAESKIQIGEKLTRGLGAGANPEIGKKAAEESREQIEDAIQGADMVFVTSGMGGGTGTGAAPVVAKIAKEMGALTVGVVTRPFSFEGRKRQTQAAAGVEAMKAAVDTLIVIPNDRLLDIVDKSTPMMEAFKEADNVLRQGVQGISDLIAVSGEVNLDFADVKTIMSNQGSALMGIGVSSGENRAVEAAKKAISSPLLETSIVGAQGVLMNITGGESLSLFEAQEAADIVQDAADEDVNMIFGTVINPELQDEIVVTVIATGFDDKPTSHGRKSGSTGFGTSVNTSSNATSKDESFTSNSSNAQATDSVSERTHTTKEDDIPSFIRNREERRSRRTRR
Method in brief: (§2)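 SaFtsZ expressed in E. coli BL21 (DE3) under 1 mM IPTG induction for 3 h at 37 °C. Purified by MonoQ anion exchange then Superdex-200, about 90% pure. Turbidity assay at 25 °C in 50 mM Tris·HCl pH 7.4, 50 mM KCl, 2 mM magnesium acetate, 1 mM GTP. Compound at 40 µg/mL. Reaction started with 10 µM protein (final). A₃₄₀ monitored continuously for 300 min.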

[6] = molecular target: T1, Cell division protein FtsZ (Staphylococcus aureus); experiment: Stimulation of Staphylococcus aureus ATCC 33591-D FtsZ polymerization expressed in Escherichia coli BL21 (DE3) assessed as inhibition of FtsZ Z-ring formation at 40 ug/mL by microtiter plate-based turbidity assay; details: TDE = time-dependent effect; method in brief: as §2

SMILES	MIC (Enterococcus faecalis [1])	MIC (Enterococcus faecalis [2])	MIC (Staphylococcus aureus [3])	MIC (Staphylococcus aureus [4])	inhibition [5]	inhibition [6]
NC(N)=NCc1cccc2c(-c3ccc(Br)cc3)cccc12	8 µg/mL (≈ 22.6 µM)	8 µg/mL (≈ 22.6 µM)	8 µg/mL (≈ 22.6 µM)	2 µg/mL (≈ 5.65 µM)		
Cc1onc(-c2ccccc2)c1C(=O)N[C@@H]1C(=O)N2[C@@H]1SC(C)(C)[C@@H]2C(=O)O [OXACILLIN]	> 64 µg/mL	8 µg/mL (≈ 19.9 µM)	> 64 µg/mL	0.06 µg/mL (≈ 0.149 µM)		
NC(N)=NCCc1cccc2c(-c3ccc(C(F)(F)F)cc3)cccc12	4 µg/mL (≈ 11.2 µM)	4 µg/mL (≈ 11.2 µM)	4 µg/mL (≈ 11.2 µM)	1 µg/mL (≈ 2.8 µM)		
CC(C)(C)c1ccc(-c2ccc(CN)c3ccccc23)cc1	8 µg/mL (≈ 27.6 µM)	8 µg/mL (≈ 27.6 µM)	8 µg/mL (≈ 27.6 µM)	4 µg/mL (≈ 13.8 µM)		
NCCc1cccc2c(-c3ccc(C(F)(F)F)cc3O)cccc12	16 µg/mL (≈ 48.3 µM)	16 µg/mL (≈ 48.3 µM)	16 µg/mL (≈ 48.3 µM)	8 µg/mL (≈ 24.1 µM)		
NC(N)=NCc1cccc2c(-c3ccc(C(F)(F)F)cc3)cccc12	16 µg/mL (≈ 46.6 µM)	8 µg/mL (≈ 23.3 µM)	8 µg/mL (≈ 23.3 µM)	2 µg/mL (≈ 5.82 µM)		
CCC[C@@H]1C[C@@H](C(=O)N[C@@H]([C@H]2O[C@H](SC)[C@H](O)[C@@H](O)[C@H]2O)[C@H](C)Cl)N(C)C1 [CLINDAMYCIN]	> 64 µg/mL	2 µg/mL (≈ 4.71 µM)	> 64 µg/mL	0.03 µg/mL (≈ 0.0706 µM)		
N=C(N)Cc1cccc2c(-c3ccc(C(F)(F)F)cc3)cccc12	8 µg/mL (≈ 24.4 µM)	4 µg/mL (≈ 12.2 µM)	8 µg/mL (≈ 24.4 µM)	4 µg/mL (≈ 12.2 µM)		
CC(C)(C)c1ccc(-c2cccc3c(CN)cccc23)cc1	8 µg/mL (≈ 27.6 µM)	8 µg/mL (≈ 27.6 µM)	4 µg/mL (≈ 13.8 µM)	4 µg/mL (≈ 13.8 µM)		
CC(C)(C)c1ccc(-c2cccc3c(CN=C(N)N)cccc23)cc1	4 µg/mL (≈ 12.1 µM)	2 µg/mL (≈ 6.03 µM)	2 µg/mL (≈ 6.03 µM)	0.5 µg/mL (≈ 1.51 µM)	inactive	tde
NC(N)=NCc1cccc2c(-c3ccc(Cl)cc3)cccc12	8 µg/mL (≈ 25.8 µM)	8 µg/mL (≈ 25.8 µM)	8 µg/mL (≈ 25.8 µM)	2 µg/mL (≈ 6.46 µM)		
COc1cc(C(F)(F)F)ccc1-c1cccc2c(CN=C(N)N)cccc12	4 µg/mL (≈ 10.7 µM)	4 µg/mL (≈ 10.7 µM)	8 µg/mL (≈ 21.4 µM)	2 µg/mL (≈ 5.36 µM)		
CC(C)(C)c1ccc(-c2cccc3c(CC(=N)N)cccc23)cc1	8 µg/mL (≈ 25.3 µM)	4 µg/mL (≈ 12.6 µM)	4 µg/mL (≈ 12.6 µM)	4 µg/mL (≈ 12.6 µM)		
CC[C@H]1OC(=O)[C@H](C)[C@@H](O[C@H]2C[C@@](C)(OC)[C@@H](O)[C@H](C)O2)[C@H](C)[C@@H](O[C@@H]2O[C@H](C)C[C@H](N(C)C)[C@H]2O)[C@](C)(O)C[C@@H](C)C(=O)[C@H](C)[C@@H](O)[C@]1(C)O [ERYTHROMYCIN]	> 64 µg/mL	1 µg/mL (≈ 1.36 µM)	> 64 µg/mL	0.13 µg/mL (≈ 0.177 µM)		
CN(C)[C@@H]1C(O)=C(C(N)=O)C(=O)[C@@]2(O)C(O)=C3C(=O)c4c(O)cccc4[C@@](C)(O)[C@H]3C[C@@H]12 [TETRACYCLINE]	> 64 µg/mL	0.5 µg/mL (≈ 1.13 µM)	64 µg/mL (≈ 144 µM)	0.06 µg/mL (≈ 0.135 µM)		
CC(C)(C)c1ccc(-c2cccc3c(CCN)cccc23)cc1	4 µg/mL (≈ 13.2 µM)	2 µg/mL (≈ 6.59 µM)	4 µg/mL (≈ 13.2 µM)	2 µg/mL (≈ 6.59 µM)	inactive	tde
CC(C)(C)c1ccc(-c2ccc(CCN)c3ccccc23)cc1	4 µg/mL (≈ 13.2 µM)	4 µg/mL (≈ 13.2 µM)	4 µg/mL (≈ 13.2 µM)	4 µg/mL (≈ 13.2 µM)		
CN[C@H](CC(C)C)C(=O)N[C@H]1C(=O)N[C@@H](CC(N)=O)C(=O)N[C@H]2C(=O)N[C@H]3C(=O)N[C@H](C(=O)N[C@H](C(=O)O)c4cc(O)cc(O)c4-c4cc3ccc4O)[C@H](O)c3ccc(c(Cl)c3)Oc3cc2cc(c3O[C@@H]2O[C@H](CO)[C@@H](O)[C@H](O)[C@H]2O[C@H]2C[C@](C)(N)[C@H](O)[C@H](C)O2)Oc2ccc(cc2Cl)[C@H]1O [VANCOMYCIN]	> 64 µg/mL	1 µg/mL (≈ 0.69 µM)				
COc1cc(C(F)(F)F)ccc1-c1cccc2c(CCN)cccc12	8 µg/mL (≈ 23.2 µM)	8 µg/mL (≈ 23.2 µM)	16 µg/mL (≈ 46.3 µM)	8 µg/mL (≈ 23.2 µM)		
COc1cc(C(F)(F)F)ccc1-c1cccc2c(CCN=C(N)N)cccc12	4 µg/mL (≈ 10.3 µM)	4 µg/mL (≈ 10.3 µM)	8 µg/mL (≈ 20.7 µM)	2 µg/mL (≈ 5.16 µM)		
C[n+]1cc2c3c(ccc2c2ccc4cc5c(cc4c21)OCO5)OCO3 [SANGUINARIUM]	16 µg/mL	8 µg/mL	2 µg/mL	2 µg/mL		
CC(C)(C)c1ccc(-c2cccc3c(CCN=C(N)N)cccc23)cc1	2 µg/mL (≈ 5.79 µM)	2 µg/mL (≈ 5.79 µM)	2 µg/mL (≈ 5.79 µM)	1 µg/mL (≈ 2.89 µM)		
NC(N)=NCc1cccc2c(-c3ccc(C4CC4)cc3)cccc12	8 µg/mL (≈ 25.4 µM)	8 µg/mL (≈ 25.4 µM)	8 µg/mL (≈ 25.4 µM)	1 µg/mL (≈ 3.17 µM)		
COc1ccc2c(c[n+](C)c3c4cc5c(cc4ccc23)OCO5)c1OC [CHELERYTHRINE]	32 µg/mL	32 µg/mL	4 µg/mL	4 µg/mL		
CC(C)(C)c1ccc(-c2ccc(CCN=C(N)N)c3ccccc23)cc1	4 µg/mL (≈ 11.6 µM)	2 µg/mL (≈ 5.79 µM)	4 µg/mL (≈ 11.6 µM)	2 µg/mL (≈ 5.79 µM)		
CC(C)(C)c1ccc(-c2ccc(CN=C(N)N)c3ccccc23)cc1	2 µg/mL (≈ 6.03 µM)	2 µg/mL (≈ 6.03 µM)	2 µg/mL (≈ 6.03 µM)	2 µg/mL (≈ 6.03 µM)		
